ChEMBL document CHEMBL2385013, “7-Phenyl-imidazoquinolin-4(5H)-one derivatives as selective and orally available mPGES-1 inhibitors” (Bioorg Med Chem, 2013)
Converted amounts (≈) assume the structure as drawn.

Tests used:
[1] = Oral bioavailability in rat at 10 mg/kg; assay type: ADME, organism-based; conditions: in vivo
Summary of the method: (§1)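 Fasted male rats (n = 3) were given 1 mg/kg iv in 5% glucose/0.1 M HCl = 9/1, or 10 mg/kg po as a suspension in 0.5% methyl cellulose. Jugular vein blood was drawn into heparinized syringes at iv pre-dose, 5, 15, 30 min, 1, 2, 4, 6 and 24 h, or at po 15 and 30 min, 1, 2, 4, 6 and 24 h. Plasma was analysed for parent compound. BA = (AUCpo/Dpo)/(AUCiv/Div) × 100.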

[2] = AUC in rat at 10 mg/kg, po; assay type: ADME, organism-based; parameters: dose 10 mg/kg, route oral; conditions: plasma; summary of the method: as §1
[3] = Cmax in rat at 10 mg/kg, po; assay type: ADME, organism-based; parameters: dose 10 mg/kg, route oral; conditions: in vivo; summary of the method: as §1
[4] = AUC in rat at 1 mg/kg, iv; assay type: ADME, organism-based; parameters: dose 1 mg/kg, route intravenous; conditions: plasma; summary of the method: as §1
[5] = Volume of distribution at steady state in rat at 1 mg/kg, iv; assay type: ADME, organism-based; parameters: dose 1 mg/kg, route intravenous; conditions: in vivo, read-out: Vdss; summary of the method: as §1
[6] = Solubility of the compound in FaSSIF; assay type: physicochemical
[7] = Permeability of the compound at pH 5 by PAMPA; assay type: ADME; conditions: read-out: permeability
Summary of the method: (§2)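 Compound was incubated for 4 h between a donor compartment (System Solution, pH 5.0 or 7.4) and an acceptor sink buffer. The distribution was read by UV absorption, and effective permeability coefficients were calculated by a published method.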

[8] = Permeability of the compound at pH 7.4 by PAMPA; assay type: ADME; conditions: read-out: permeability; summary of the method: as §2

| SMILES | bioavailability [1] | AUC [2] | Cmax [3] | AUC [4] | Vd [5] | solubility [6] | Papp [7] | Papp [8] |
| --- | --- | --- | --- | --- | --- | --- | --- | --- |
| O=c1[nH]c2cc(-c3ccccc3)ccc2c2nc(-c3c(F)cccc3Cl)[nH]c12 | 19% | 1400 ng·h/mL | 472 ng/mL | 728 ng·h/mL | 1.4 L/kg | 1 µg/mL (≈ 2.57 µM) | 30 ×10⁻⁶ cm/s | > 30 ×10⁻⁶ cm/s |
| O=c1[nH]c2cc(-c3cccc(Cl)c3)ccc2c2nc(-c3c(F)cccc3Cl)[nH]c12 | – | – | – | – | – | 0.5 µg/mL (≈ 1.18 µM) | 29 ×10⁻⁶ cm/s | > 30 ×10⁻⁶ cm/s |
| O=c1[nH]c2cc(Br)ccc2c2[nH]c(-c3ccccc3Cl)nc12 | – | – | – | – | – | 0.9 µg/mL (≈ 2.4 µM) | > 30 ×10⁻⁶ cm/s | 26 ×10⁻⁶ cm/s |
| O=c1[nH]c2cc(-c3ccccc3)ccc2c2nc(-c3ccccc3Cl)[nH]c12 | – | – | – | – | – | 1 µg/mL (≈ 2.69 µM) | > 30 ×10⁻⁶ cm/s | > 30 ×10⁻⁶ cm/s |
